Screening data: PubChem, Sanford-Burnham Center for Chemical Genomics
hIAP inh = human IAP inhibitors, primary screen, biochemical, luminescence, uHTS | AID 2544, 2010 | purified IAP, CDP-Star luminescence, 30 min | inhibition, % at 10 µM | hit rate 0.12% among 330,000;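 active = inhibition reaching a set limit with compound at 10 µM in the primary screen, cut at about 35% in these data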;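 note: plate controls were DMSO wells with enzyme for no effect and no-enzyme buffer wells for full effect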
Target sequence (P09923 whole entry, looked up): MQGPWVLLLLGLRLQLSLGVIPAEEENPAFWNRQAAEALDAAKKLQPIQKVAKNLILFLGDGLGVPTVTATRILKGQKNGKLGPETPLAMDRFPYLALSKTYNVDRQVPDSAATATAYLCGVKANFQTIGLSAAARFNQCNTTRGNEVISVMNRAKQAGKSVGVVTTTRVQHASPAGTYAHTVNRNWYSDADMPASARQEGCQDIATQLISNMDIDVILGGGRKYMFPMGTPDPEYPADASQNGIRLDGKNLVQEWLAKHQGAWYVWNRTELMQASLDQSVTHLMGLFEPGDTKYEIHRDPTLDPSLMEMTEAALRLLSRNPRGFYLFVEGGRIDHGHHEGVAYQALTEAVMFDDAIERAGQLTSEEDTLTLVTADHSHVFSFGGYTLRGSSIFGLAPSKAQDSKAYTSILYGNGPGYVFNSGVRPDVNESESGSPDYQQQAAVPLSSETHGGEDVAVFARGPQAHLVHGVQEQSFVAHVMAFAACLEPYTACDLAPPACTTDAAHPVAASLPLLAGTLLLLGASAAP
bIAP act = bovine intestinal alkaline phosphatase activators, primary screen, biochemical, bovine IAP, CDP-star luminescence; activation factor at 20 µM; hit rate 0.17% among 200,000; AID 1016, 2008; alkaline phosphatase, intestinal [Bos taurus]; purified bovine IAP, 30 min; hits give high values; fold of DMSO-control signal, blank-subtracted;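 active = activation factor of 2 or more at 20 µM, a signal rise over negative controls twice the positive control's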
hIAP activ = human IAP activators, primary screen, biochemical, luminescence, uHTS; Intestinal-type alkaline phosphatase (Homo sapiens), P09923; purified human IAP, CDP-Star luminescence, 30 min; hits give high values; 1 = vehicle-only enzyme, 0 = enzyme-free background; activation factor at 10 µM; hit rate 0.16% among 330,000; AID 2524, 2010;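 active = activation factor of the enzyme at least 2-fold when tested at 20 µM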
mIAP inh = inhibitors of mouse IAP, primary screen, biochemical, luminescence, uHTS; inhibition, % at 10 µM; purified mouse IAP, CDP-Star luminescence, 30 min; hit rate 0.2% among 330,000;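 active = inhibition of at least 40% at 10 µM in the primary screen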;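 note: plate controls were DMSO with enzyme for no effect and no enzyme wells for full effect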
bIAP inhibitor = bovine intestinal alkaline phosphatase inhibitors, primary screen, selectivity assay for TNAP inhibitor project, biochemical, bovine IAP, CDP-star luminescence; alkaline phosphatase, intestinal [Bos taurus]; purified bovine IAP, 30 min; inhibition, % at 20 µM; 190,000 tested, under 10 active;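 active = over 50% inhibition of intestinal alkaline phosphatase at 20 µM in the single-dose screen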
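System: purified bovine intestinal alkaline phosphatase (IAP) enzyme; Input: IAP diluted 1/65,000,000 in the well; Measured by: CDP-star luminescence signal; Compound dosing: 20 µM single dose; Incubation: 30 min reaction at room temperature.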
mIAP act = activators of mouse IAP, primary screen, biochemical, luminescence, uHTS | intestinal alkaline phosphatase [Mus musculus] | muIAP, CDP-Star luminescence, 30 min; hits give high values; 1 = vehicle-only enzyme signal, 0 = enzyme-free wells | activation factor at 10 µM | hit rate 0.24% among 330,000;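 active = activation factor of at least 2 at 20 µM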
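Assay system: mouse IAP enzyme; reagent: chemiluminescent substrate CDP-Star; dosing: test compounds delivered from DMSO solution; schedule: 30 min at room temperature; measured by: luminescence from enzymatic CDP-Star hydrolysis; controls: DMSO-only wells and no-enzyme negative control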
The depositor's hits bear a star. Shown are actives, neighbours in structure and some others; about 0.77% of the full set was active somewhere.

Results for O=[N+]([O-])c1c(NCCCO)cc(SCc2ccco2)c2nonc12 ?
hIAP inh: -8; bIAP act: 0.9; hIAP activ: 1.1; mIAP inh: 54*; bIAP inhibitor: 5; mIAP act: 0.46

Results for Cc1cc(-c2csc(N)n2)c(C)n1C ?
hIAP inh: 9; bIAP act: 1; hIAP activ: 0.91; mIAP inh: 17; bIAP inhibitor: 2; mIAP act: 0.83

What do the screens show for `COc1cc(/C=C2/C(=O)NN(c3cccc(F)c3)C2=O)ccc1OC(=O)c1ccco1`?
hIAP inh: 16; bIAP act: 2.1*; hIAP activ: 0.84; mIAP inh: 11; bIAP inhibitor: -109; mIAP act: 0.89

How did CCOc1ccc(NC(=O)CC(c2ccccc2)c2ccc(F)cc2)cc1 (centres undefined) do in these assays?
hIAP inh: -16; bIAP act: 0.5; hIAP activ: 1.2; mIAP inh: -117; bIAP inhibitor: 47; mIAP act: 2.2*

How did Cc1ccc(-n2cc(CN(C)Cc3ncc[nH]3)c(-c3cccc(C)c3)n2)cc1 do in these assays?
hIAP inh: -43; bIAP act: 3.5*; hIAP activ: 1.4; mIAP inh: -4; bIAP inhibitor: -253; mIAP act: 1

How did OC(CNCC(c1ccc(Cl)cc1Cl)c1c[nH]c2ccccc12)c1ccccc1 (centres undefined) do in these assays?
hIAP inh: 6; bIAP act: 1; hIAP activ: 0.94; mIAP inh: 3; bIAP inhibitor: 0; mIAP act: 0.97

Results for COc1ccc(C2Nc3ccccc3C(=O)N2O)cc1CN1CCOCC1 (centres undefined) ?
hIAP inh: -8; bIAP act: 2*; hIAP activ: 1.1; mIAP inh: 10; bIAP inhibitor: -100; mIAP act: 0.9

What do the screens show for `CC(C)C(C(=O)O)N1C(=O)/C(=C/c2cccn2C)SC1=S` (centres undefined)?
bIAP act: 1.1; bIAP inhibitor: -10

What do the screens show for `Cn1c(CN2CCCC2)nc2cc(NC(=O)Nc3ccccc3)ccc21`?
hIAP inh: 1; bIAP act: 2.3*; hIAP activ: 0.99; mIAP inh: -26; bIAP inhibitor: -131; mIAP act: 1.3

How did O=C(/C=C/c1ccco1)NC(=S)Nc1ccc(O)c(-c2nc3ccccc3s2)c1 do in these assays?
hIAP inh: -44; bIAP act: 1; hIAP activ: 1.4; mIAP inh: 53*; bIAP inhibitor: 0; mIAP act: 0.47

Results for COc1ccc(-c2cc(C(=O)Nc3cc(Br)ccc3O)no2)cc1 ?
hIAP inh: -1; hIAP activ: 1; mIAP inh: 12; mIAP act: 0.88

Results for S=C(NCCN(C1CCCCC1)C1CCCC1)Nc1cccc(Cl)c1 ?
hIAP inh: -12; hIAP activ: 1.1; mIAP inh: -102; mIAP act: 2*

How did COCCN(C(=O)COC(=O)/C=C/c1cccc(C(F)(F)F)c1)c1c(N)n(CC(C)C)c(=O)[nH]c1=O do in these assays?
hIAP inh: -7; hIAP activ: 1.1; mIAP inh: 6; mIAP act: 0.94

What do the screens show for `CC(Sc1nnc(-c2cccnc2)n1-c1ccccc1F)C(=O)N1CCCc2ccccc21` (centres undefined)?
hIAP inh: 7; bIAP act: 1; hIAP activ: 0.93; mIAP inh: 2; bIAP inhibitor: 5; mIAP act: 0.98

What do the screens show for `O=C(NCC1CCN(c2ccc(S(=O)(=O)N3CCOCC3)cc2)CC1)Nc1ccccc1`?
hIAP inh: -43; hIAP activ: 1.4; mIAP inh: -111; mIAP act: 2.1*

How did Cc1cccc(NS(=O)(=O)c2ccc3[nH]c(=O)oc3c2)c1C do in these assays?
hIAP inh: -8; hIAP activ: 1.1; mIAP inh: 2; mIAP act: 0.98

Results for CC1(C)OC(c2ccccc2)=C/C(=C/C=C2C(=O)c3ccccc3C2=O)O1 ?
hIAP inh: 49*; bIAP act: 0.7; hIAP activ: 0.51; mIAP inh: 23; bIAP inhibitor: 27; mIAP act: 0.77

Results for O=C(NC(=S)NNC(=O)c1cc2ccccc2cc1O)c1ccco1 ?
hIAP inh: -124; bIAP act: 0.9; hIAP activ: 2.2*; mIAP inh: 35; bIAP inhibitor: 8; mIAP act: 0.65

What do the screens show for `COc1cccc(NC(=O)C2CCN(S(=O)(=O)c3ccc4c(c3)CC(C)N4C(C)=O)CC2)c1` (centres undefined)?
hIAP inh: -7; hIAP activ: 1.1; mIAP inh: -30; mIAP act: 1.3

Results for COn1c(-c2ccc(Cl)cc2)nc2ccc(Cl)cc21 ?
hIAP inh: -2; bIAP act: 0.9; hIAP activ: 1; mIAP inh: 3; bIAP inhibitor: 8; mIAP act: 0.97

What do the screens show for `Cc1ccc(NC(=S)NC2CC3CCCC(C2)N3Cc2cccs2)cc1` (centres undefined)?
hIAP inh: -34; bIAP act: 2*; hIAP activ: 1.3; mIAP inh: -318; bIAP inhibitor: -95; mIAP act: 4.2*

Results for CCn1ccnc1CNCc1cn(-c2cc(C)ccc2C)nc1-c1ccccc1 ?
hIAP inh: -18; bIAP act: 2.7*; hIAP activ: 1.2; mIAP inh: -34; bIAP inhibitor: -170; mIAP act: 1.3

What do the screens show for `O=C(Nc1ccc(Cl)cc1)NC1CCCCC1`?
hIAP inh: -9; bIAP act: 1.1; hIAP activ: 1.1; mIAP inh: -16; bIAP inhibitor: -9; mIAP act: 1.2

Results for COc1cccc(C2CN(c3ccc(F)cc3F)N=C2c2cccs2)c1OC (centres undefined) ?
hIAP inh: -3; bIAP act: 0.9; hIAP activ: 1; mIAP inh: -104; bIAP inhibitor: 10; mIAP act: 2*

What do the screens show for `CCn1cc(/C=N\NC(=O)c2ccc3c(c2)c(C)c(C)n3Cc2ccccc2)c(C)n1`?
hIAP inh: 8; bIAP act: 4.2*; hIAP activ: 0.93; mIAP inh: -73; bIAP inhibitor: -325; mIAP act: 1.7
